Measurements published in article PMC4310348 (Drug Design, Development and Therapy, 2015).
In brackets after ≈: the same amount, converted by molar mass.

Legend:
[1] = system: Gram-positive mastitis organisms (57); test: MIC testing; assay type: cell-based; conditions: all 57 Gram-positive bovine mastitis isolates
Outline: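 MICs were run per CLSI guidelines for lipophilic compounds across the pooled bovine mastitis isolates. MIC was the lowest concentration preventing growth, judged visually and by OD600. MIC50 and MIC90 are the lowest concentrations inhibiting 50% and 90% of the whole collection.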

[2] = system: Streptococcus agalactiae (12); test: MIC testing; assay type: cell-based
Outline: (§1)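 Clinical bovine mastitis isolates from Australian dairy cattle, except MRSA isolates, which came from small-animal infections. Streptococci were speciated by biochemical tests and partial 16S rDNA sequencing. S. aureus was separated from coagulase-negative staphylococci by tube coagulase and latex agglutination. MICs followed CLSI guidelines for lipophilic compounds: lowest concentration preventing growth, judged visually and by OD600. MIC50/MIC90 were collated per species.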

[3] = system: Staphylococcus aureus (20); test: MIC testing; assay type: cell-based
Outline: as §1

[4] = system: Coagulase-negative staphylococci (14); test: MIC testing; assay type: cell-based
Outline: as §1

[5] = system: Streptococcus uberis (11); test: MIC testing; assay type: cell-based
Outline: as §1

MRSA (10) = test: MIC testing; assay type: cell-based, methicillin-resistant Staphylococcus aureus
Outline: as §1

[6] = Solubility of lasalocid in various solvents and milk; assay type: physicochemical; conditions: thermodynamic from solid
Outline: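 Excess solid test compound was added to each solvent and shaken for 24 hours. Samples were then filtered through 0.45 µm nylon, diluted and quantified by reversed-phase C8 HPLC with UV detection at 308 nm. The mobile phase was methanol:1.5% acetic acid (90:10) at 1.0 mL/min. All measurements were made in triplicate.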

[7] = pH-solubility determination of lasalocid; assay type: physicochemical
Outline: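 pH–solubility used MilliQ water adjusted with NaOH/HCl, or Universal buffer adjusted with 0.2 M NaOH, over pH 1.8–8. The buffer contained boric, citric and phosphoric acids at 0.04 M each. Excess solid was shaken for 24 hours, filtered through 0.45 µm nylon, diluted and quantified by C8 HPLC-UV at 308 nm. Measurements were made in triplicate.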

Milk distribution study = assay type: in vivo, Lactating Holstein dairy cows; conditions: six doses of 150 or 300 mg at 12-hourly intervals per quarter (IVP 7, IVP 8)
Outline: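 Lactating Holstein cows aged 2–10 years had two contralateral quarters challenged intramammarily with S. uberis. After mastitis was detected, quarters received a PVP–lasalocid solid dispersion in Miglyol 812/Aerosil R972 after each milking, six infusions 12-hourly. Milk was sampled at set times, with time 0 at the first dose. Samples of 100 µL were extracted with 900 µL methanol, centrifuged and analysed by C8 HPLC-UV at 308 nm.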

With `CC[C@@H](C(=O)[C@@H](C)[C@@H](O)[C@H](C)CCc1ccc(C)c(O)c1C(=O)O)[C@H]1O[C@](CC)([C@H]2CC[C@](O)(CC)[C@H](C)O2)C[C@@H]1C` [lasalocid] as the compound, how does the MIC50 [1] read?
Its MIC50 is 2 µg/mL (≈ 3.39 µM).

What about the MIC90 [1] of the same compound?
Its MIC90 is 4 µg/mL (≈ 6.77 µM).

What about the MIC50 ([2]; Streptococcus agalactiae) of the same compound?
The MIC50 was 2 µg/mL (≈ 3.39 µM).

And the MIC90 ([2]; Streptococcus agalactiae)?
The MIC90 was 4 µg/mL (≈ 6.77 µM).

And the MIC range ([2]; n=12 isolates)?
Its MIC range is 2 to 4 µg/mL.

And the MIC50 ([3]; Staphylococcus aureus)?
The MIC50 was 1 µg/mL (≈ 1.69 µM).

What about the MIC90 ([3]; Staphylococcus aureus) of the same compound?
The MIC90 was 1 µg/mL (≈ 1.69 µM).

What about the MIC range ([3]; n=20 isolates) of the same compound?
The MIC range was 0.5 to 1 µg/mL.

And the MIC50 [4]?
The MIC50 was 1 µg/mL (≈ 1.69 µM).

What about the MIC90 [4] of the same compound?
Its MIC90 is 2 µg/mL (≈ 3.39 µM).

And the MIC range ([4]; n=14 isolates)?
Its MIC range is 0.5 to 2 µg/mL.

What about the MIC50 ([5]; Streptococcus uberis) of the same compound?
Its MIC50 is 0.5 µg/mL (≈ 0.846 µM).

And the MIC90 ([5]; Streptococcus uberis)?
Its MIC90 is 0.5 µg/mL (≈ 0.846 µM).

And the MIC range ([5]; n=11 isolates)?
The MIC range was 0.5 to 1 µg/mL.

And the MIC50 (MRSA (10); Staphylococcus aureus, MRSA)?
The MIC50 was 0.5 µg/mL (≈ 0.846 µM).

And the MIC90 (MRSA (10); Staphylococcus aureus, MRSA)?
The MIC90 was 0.5 µg/mL (≈ 0.846 µM).

And the MIC range (MRSA (10); n=10 isolates from small animals)?
Its MIC range is 0.25 to 0.5 µg/mL.

What about the solubility at 24 h ([6]; DMSO, organic solvent or mixture) of the same compound?
The solubility at 24 h was 298000 ± 42400 µg/mL (≈ 504000 µM).

What about the solubility at 24 h ([6]; MilliQ water, water) of the same compound?
The solubility at 24 h was 750 ± 100 µg/mL (≈ 1270 µM).

And the solubility at 24 h ([6]; methanol, organic solvent or mixture)?
Its solubility at 24 h is 84700 ± 1630 µg/mL (≈ 143000 µM).

And the solubility at 24 h ([6]; milk, plasma or biological fluid)?
Its solubility at 24 h is 438 ± 13.1 µg/mL (≈ 741 µM).

What about the “Solubility at pH 1.8” value ([7]; MilliQ water with NaOH and HCl for pH adjustment) of the same compound?
The value was “non-detectable”.

And the “Solubility at pH 1.8” value ([7]; Universal buffer)?
Its value is “nondetectable”.

What about the solubility at 24 h ([7]; Universal buffer, pH 8, aqueous buffer, thermodynamic from solid) of the same compound?
Its solubility at 24 h is 9.66 ± 0.04 µg/mL (≈ 16.4 µM).

What about the “Time after the first dose until which high milk concentration was maintained” value (Milk distribution study) of the same compound?
Its value is 72 h.

What about the “Time after the first treatment by which residues in milk were not detectable” value (Milk distribution study) of the same compound?
Its value is no more than 144 h.

What about the “Time of peak lasalocid concentration in milk after the first dose” value (Milk distribution study) of the same compound?
Its value is 24 h.
